mIAP activ: increases mouse intestinal alkaline phosphatase activity; activation factor at 10 µM; actives 0.24% (n = 330,000); muIAP, CDP-Star luminescence, 30 min; stronger effect = higher value; 1 = vehicle-only enzyme signal, 0 = enzyme-free wells; AID 2805;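 active = activation factor of at least 2 at 20 µM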
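Assay system: mouse IAP enzyme; reagent: chemiluminescent substrate CDP-Star; dosing: test compounds delivered from DMSO solution; schedule: 30 min at room temperature; measured by: luminescence from enzymatic CDP-Star hydrolysis; controls: DMSO-only wells and no-enzyme negative control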
hIAP act: human IAP activation | AID 2524 | purified human IAP, CDP-Star luminescence, 30 min; stronger effect = higher value; 1 = vehicle-only enzyme, 0 = enzyme-free background | actives 0.16% (n = 330,000) | P09923 | activation factor at 10 µM;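 active = activation factor of the enzyme at least 2-fold when tested at 20 µM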
Target sequence (P09923 whole entry, looked up): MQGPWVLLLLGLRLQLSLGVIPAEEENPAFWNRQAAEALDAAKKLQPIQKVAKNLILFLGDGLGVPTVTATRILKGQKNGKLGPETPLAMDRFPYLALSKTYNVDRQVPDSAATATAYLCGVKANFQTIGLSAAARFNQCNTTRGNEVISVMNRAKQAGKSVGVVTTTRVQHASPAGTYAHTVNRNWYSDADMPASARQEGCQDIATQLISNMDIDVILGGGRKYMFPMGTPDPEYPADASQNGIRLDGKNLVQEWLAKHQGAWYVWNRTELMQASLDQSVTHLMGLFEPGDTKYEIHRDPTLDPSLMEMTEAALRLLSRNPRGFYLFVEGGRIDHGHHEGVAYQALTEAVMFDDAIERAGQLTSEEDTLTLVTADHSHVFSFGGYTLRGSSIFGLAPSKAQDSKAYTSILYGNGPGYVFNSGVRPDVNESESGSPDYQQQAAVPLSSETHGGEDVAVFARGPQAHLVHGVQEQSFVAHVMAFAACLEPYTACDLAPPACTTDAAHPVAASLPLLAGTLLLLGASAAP
hIAP block: blocks human intestinal alkaline phosphatase; P09923; purified IAP, CDP-Star luminescence, 30 min; inhibition, % at 10 µM; actives 0.12% (n = 330,000); AID 2544;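 active = inhibition reaching a set limit with compound at 10 µM in the primary screen, cut at about 35% in these data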;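 also: plate controls were DMSO wells with enzyme for no effect and no-enzyme buffer wells for full effect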
bIAP inhibitor: blocks bovine intestinal alkaline phosphatase activity | purified bovine IAP, CDP-star luminescence, 30 min | inhibition, % at 20 µM | 190,000 tested, under 10 active | AID 1019;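 active = over 50% inhibition of intestinal alkaline phosphatase at 20 µM in the single-dose screen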
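System: Purified bovine intestinal alkaline phosphatase (IAP) enzyme | Input: IAP diluted 1/65,000,000 in the well | Also added: CDP-star chemiluminescent phosphatase substrate, 30 µM final | Dosing: 20 µM single dose | Times: Enzyme reaction for 30 min at room temperature | Detection: Luminescence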
bIAP act: intestinal alkaline phosphatase (bovine) activation. purified bovine IAP, CDP-star luminescence, 30 min; stronger effect = higher value; fold of DMSO-control signal, blank-subtracted. activation factor at 20 µM. actives 0.17% (n = 200,000);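 active = activation factor of 2 or more at 20 µM, a signal rise over negative controls twice the positive control's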
mIAP inh: blocks mouse intestinal alkaline phosphatase; purified mouse IAP, CDP-Star luminescence, 30 min; inhibition, % at 10 µM; actives 0.2% (n = 330,000);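 active = inhibition of at least 40% at 10 µM in the primary screen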;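 also: plate controls were DMSO with enzyme for no effect and no enzyme wells for full effect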
The depositor's hits bear a star. An excerpt weighted towards active compounds, which were near 0.72% of everything screened.

Results for COc1ccc(-n2cc(CNCCc3cnc[nH]3)c(-c3cccc(F)c3)n2)cc1 ?
mIAP activ: 1; hIAP act: 1.4; hIAP block: -37; bIAP inhibitor: -190; bIAP act: 2.9*; mIAP inh: -2

Results for CCc1ccc(NC(=O)c2ccccc2SC)cc1 ?
mIAP activ: 0.85; hIAP act: 0.93; hIAP block: 7; bIAP inhibitor: 4; bIAP act: 1; mIAP inh: 15

What do the screens show for `CC(NC(=O)NC1CCCCC1)C(c1cccs1)N1CCN(c2ccccc2)CC1` (stereo unspecified)?
mIAP activ: 2*; hIAP act: 0.79; hIAP block: 22; bIAP inhibitor: -32; bIAP act: 1.3; mIAP inh: -100

Results for COc1ccc(C[C@H]2CN3C(=NC[C@@H]3Cc3ccccc3)N2CCNC(=O)CCC2CCCCC2)cc1 ?
mIAP activ: 0.99; hIAP act: 0.91; hIAP block: 9; bIAP inhibitor: -105; bIAP act: 2.1*; mIAP inh: 1

What do the screens show for `O=C(NCc1ccccc1)Nc1cccc2ccccc12`?
mIAP activ: 1.6; hIAP act: 1.1; hIAP block: -10; bIAP inhibitor: -8; bIAP act: 1.1; mIAP inh: -65

Results for Cc1oc2ccc(O)cc2c1C(=O)c1ccc([N+](=O)[O-])cc1 ?
mIAP activ: 0.71; hIAP act: 1.1; hIAP block: -8; bIAP inhibitor: 8; bIAP act: 0.9; mIAP inh: 29

How did C[C@@H]1CN([C@H](C)CO)C(=O)Cc2cc(NS(=O)(=O)c3ccc(Cl)cc3)ccc2O[C@H]1CN(C)Cc1ccc(C(F)(F)F)cc1 do in these assays?
mIAP activ: 0.96; hIAP act: 1; hIAP block: -2; mIAP inh: 4

How did O=C(NC(=S)Nc1ccccc1N1CCOCC1)c1ccc(-c2cc(Cl)ccc2Cl)o1 do in these assays?
mIAP activ: 0.87; hIAP act: 1.2; hIAP block: -15; bIAP inhibitor: -289; bIAP act: 3.9*; mIAP inh: 13

How did COc1ccc(Nc2cc(C(=O)NC3CCCC3)c3ccccc3n2)c(OC)c1 do in these assays?
mIAP activ: 0.88; hIAP act: 0.87; hIAP block: 13; mIAP inh: 12

What do the screens show for `COc1ccc(OCCCC(=O)Nc2cc(S(=O)(=O)N3CCCCC3)ccc2C)cc1`?
mIAP activ: 1.2; hIAP act: 0.98; hIAP block: 2; mIAP inh: -25

What do the screens show for `C[C@]12C=CC(=O)C=C1CC[C@@H]1C2C(O)C[C@@]2(C)C1CC[C@]2(O)C(=O)COC(=O)CCC(=O)NC(CC(=O)O)C(=O)O` (stereo partly specified)?
mIAP activ: 0.94; hIAP act: 1; hIAP block: -2; mIAP inh: 6

How did O=C(O)c1ccc2c(c1)C(=O)N(Cc1ccc3c(c1)OCO3)C2=O do in these assays?
mIAP activ: 0.96; hIAP act: 0.82; hIAP block: 18; bIAP inhibitor: -3; bIAP act: 1; mIAP inh: 4

Results for Cc1cc(NC(=O)Nc2ccccc2F)ccc1Br ?
mIAP activ: 3.1*; hIAP act: 1.1; hIAP block: -5; bIAP inhibitor: 6; bIAP act: 0.9; mIAP inh: -205

What do the screens show for `S=C(NCCCc1ccccc1)Nc1ccc(Cl)cc1`?
mIAP activ: 2.7*; hIAP act: 0.95; hIAP block: 5; bIAP inhibitor: 11; bIAP act: 0.9; mIAP inh: -165

What do the screens show for `CN(CC(=O)Nc1ccccc1)CC(=O)Nc1ccc(F)cc1`?
mIAP activ: 0.99; hIAP act: 1.1; hIAP block: -11; mIAP inh: 1

Results for O=C(NC1CCCC1)c1sc(=S)n2c1[nH]c(=O)c1ccccc12 ?
mIAP activ: 0.95; hIAP act: 0.97; hIAP block: 3; bIAP inhibitor: 13; bIAP act: 0.9; mIAP inh: 5

How did CCOC(=O)C(CC(=O)O)=C(c1ccccc1)c1ccccc1 do in these assays?
mIAP activ: 1.1; hIAP act: 0.99; hIAP block: 1; mIAP inh: -13

What do the screens show for `O=C(NCCc1ccc(Cl)cc1)Nc1cccc(Cl)c1`?
mIAP activ: 2.9*; hIAP act: 1.2; hIAP block: -21; bIAP inhibitor: 7; bIAP act: 0.9; mIAP inh: -190

Results for Cc1ccccc1NC(=S)NCCSc1ccc(Cl)cc1 ?
mIAP activ: 2; hIAP act: 1.1; hIAP block: -13; bIAP act: 0.4; mIAP inh: -97

What do the screens show for `COc1ccc2[nH]c3c(NCCC4=CCCCC4)ncnc3c2c1`?
bIAP inhibitor: -113; bIAP act: 2.1*

How did COc1cc(OC)cc(C(=O)N[C@H](C(=O)NC2=NCCS2)C(C)C)c1 do in these assays?
mIAP activ: 1; hIAP act: 1; hIAP block: -3; mIAP inh: -2

What do the screens show for `COc1ccc(N(C(=O)c2ccn[nH]2)C(C(=O)NC(C)(C)C)c2ccc(F)cc2)cc1` (stereo unspecified)?
mIAP activ: 1.1; hIAP act: 1; hIAP block: 0; bIAP inhibitor: -201; bIAP act: 3*; mIAP inh: -13

Results for COc1cccc(NC(=O)NCC2CCN(Cc3ccc(F)cc3)CC2)c1 ?
mIAP activ: 2; hIAP act: 1.4; hIAP block: -36; mIAP inh: -96

What do the screens show for `FC(F)(F)c1cccc(NC(=S)NCC2COc3ccccc3O2)c1` (stereo unspecified)?
mIAP activ: 3.6*; hIAP act: 1.1; hIAP block: -13; bIAP inhibitor: -6; bIAP act: 1.1; mIAP inh: -258

How did COc1ccc(/C=C(\CC(=O)O)c2nc3ccccc3o2)cc1 do in these assays?
mIAP activ: 1.1; hIAP act: 1.1; hIAP block: -13; bIAP inhibitor: -12; bIAP act: 1.1; mIAP inh: -11

Results for CCCn1c(SCC(=O)c2cc(C)n(-c3cc(C)on3)c2C)n[nH]c1=O ?
mIAP activ: 0.9; hIAP act: 0.94; hIAP block: 6; mIAP inh: 10

How did C=CCn1c(SCC(=O)N(C(C)CC)C2CCS(=O)(=O)C2)nc2ccccc2c1=O (stereo unspecified) do in these assays?
mIAP activ: 1; hIAP act: 0.96; hIAP block: 4; mIAP inh: 0

How did Oc1cccc(/C=N/Nc2nn3cnnc3c3ccccc23)c1 do in these assays?
mIAP activ: 1; hIAP act: 0.94; hIAP block: 6; mIAP inh: -5

How did N#Cc1c(N)sc2c1CCCCCC2 do in these assays?
mIAP activ: 0.99; hIAP act: 1.1; hIAP block: -6; bIAP inhibitor: 35; bIAP act: 0.6; mIAP inh: 0

What do the screens show for `Cc1cc(C2N=C(N)Nc3nc4ccccc4n32)c(C)n1-c1ccccc1Cl` (stereo unspecified)?
mIAP activ: 2; hIAP act: 0.81; hIAP block: 20; bIAP inhibitor: -312; bIAP act: 4.1*; mIAP inh: -96

How did C[C@@H]1CN([C@@H](C)CO)C(=O)c2cc(NC(=O)Nc3ccc4c(c3)OCO4)ccc2O[C@H]1CN(C)S(=O)(=O)c1ccc(F)cc1 do in these assays?
mIAP activ: 2.4*; hIAP act: 0.98; hIAP block: 2; mIAP inh: -140
